Results reported in ChEMBL document CHEMBL1125212, “Dual-action cephalosporins: cephalosporin 3'-quinolone carbamates” (J Med Chem, 1991).
In brackets after ≈: the same amount, converted by molar mass.

Tests used:
Type in all cases: functional
Escherichia coli [1] = assay: The compound was evaluated for the inhibition of [14C]- Pen G binding to Escherichia coli UB1005 PBP1b 90 kDa.
How it was run: (§1)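 Penicillin-binding protein assay using solubilized membranes from sonicated E. coli UB1005. Binding was read as inhibition of [14C]penicillin G binding to the PBPs.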

Escherichia coli [2] = assay: Minimum inhibitory concentration for inhibition of [14C]- Pen G binding to Escherichia coli UB1005.; how it was run: as §1
Escherichia coli [3] = assay: The compound was evaluated for the inhibition of [14C]- Pen G binding to Escherichia coli UB1005 PBP2 66 kDa.; how it was run: as §1
Escherichia coli [4] = assay: The compound was evaluated for the inhibition of [14C]- Pen G binding to Escherichia coli UB1005 PBP3 60 kDa.; how it was run: as §1
Escherichia coli [5] = assay: The compound was evaluated for the inhibition of [14C]- Pen G binding to Escherichia coli UB1005 PBP1a 90 kDa.; how it was run: as §1

Question: For `CC(C)(O/N=C(\C(=O)N[C@@H]1C(=O)N2C(C(=O)[O-])=C(C[n+]3ccccc3)CS[C@H]12)c1csc(N)n1)C(=O)O` [CEFTAZIDIME], which Inhibitory concentration (Escherichia coli [1]) is on record?
Answer: 10 µg/mL

Question: And the MIC (Escherichia coli [2])?
Answer: 0.1 µg/mL (≈ 0.183 µM)

Question: And the Inhibitory concentration (Escherichia coli [3])?
Answer: > 100 µg/mL

Question: And the Inhibitory concentration (Escherichia coli [4])?
Answer: 0.5 µg/mL

Question: What about the Inhibitory concentration (Escherichia coli [5]) of the same compound?
Answer: 10 µg/mL

Question: What does the source list for `CCN1CCN(C(=O)N[C@@H](C(=O)N[C@@H]2C(=O)N3C(C(=O)O)=C(CSc4nnnn4C)CS[C@H]23)c2ccc(O)cc2)C(=O)C1=O` [CEFOPERAZONE]?
Answer: Inhibitory concentration (Escherichia coli [1]): 10 µg/mL; MIC (Escherichia coli [2]): 1 µg/mL (≈ 1.55 µM); Inhibitory concentration (Escherichia coli [3]): 2 µg/mL; Inhibitory concentration (Escherichia coli [4]): < 0.1 µg/mL; Inhibitory concentration (Escherichia coli [5]): 10 µg/mL
